# Measurements from PubChem BioAssay.
# Activity calls are given as the source filed them.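 How the source made its calls, unless noted: active means mean duplicate potentiation above the buffer control mean plus 5 SD of buffer wells; inactive means the rest.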
# Tests used:
# [1] = nonspecific flux increase, KCNQ1-free cells – parental CHO cells, counter-screen for KCNQ1 potentiator project (AID 493006;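 active means duplicate-averaged activation above buffer control mean plus 5 SD of those controls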); details: parental CHO-K1 cells, FluxOR thallium flux, at 10 µM; active compounds read high
# Procedure, shortened: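 Assay system: parental CHO-K1 cells lacking KCNQ1, loaded with FluxOR thallium dye; timing: dye 90 min RT, compound 20 min RT; signal: kinetic thallium-flux fluorescence; repeats: duplicate wells per compound, percent values averaged; benchmarks: buffer and R-L3 controls; reagent: Potassium/thallium depolarization pulse; read-out: fluorescence change ratio scaled 0% buffer, 100% R-L3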
# [2] = target: Potassium voltage-gated channel subfamily KQT member 1 (Homo sapiens) (UniProt P51787); test: enhancement of KCNQ1 channel thallium flux – FluxOR thallium flux, CHO cells, duplicates, confirmation (AID 493007;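 active means potentiation averaged over duplicate wells exceeding buffer-only control mean by more than 3 SD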;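 on outcome: cells depolarized by a potassium plus thallium sulfate stimulus after compound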); details: KCNQ1 cell line, FluxOR thallium flux fluorescence, at 10 µM; active compounds read high, % of reference activator effect, buffer zero
# Potassium voltage-gated channel subfamily KQT member 1 (Homo sapiens), sequence (P51787 whole entry, looked up): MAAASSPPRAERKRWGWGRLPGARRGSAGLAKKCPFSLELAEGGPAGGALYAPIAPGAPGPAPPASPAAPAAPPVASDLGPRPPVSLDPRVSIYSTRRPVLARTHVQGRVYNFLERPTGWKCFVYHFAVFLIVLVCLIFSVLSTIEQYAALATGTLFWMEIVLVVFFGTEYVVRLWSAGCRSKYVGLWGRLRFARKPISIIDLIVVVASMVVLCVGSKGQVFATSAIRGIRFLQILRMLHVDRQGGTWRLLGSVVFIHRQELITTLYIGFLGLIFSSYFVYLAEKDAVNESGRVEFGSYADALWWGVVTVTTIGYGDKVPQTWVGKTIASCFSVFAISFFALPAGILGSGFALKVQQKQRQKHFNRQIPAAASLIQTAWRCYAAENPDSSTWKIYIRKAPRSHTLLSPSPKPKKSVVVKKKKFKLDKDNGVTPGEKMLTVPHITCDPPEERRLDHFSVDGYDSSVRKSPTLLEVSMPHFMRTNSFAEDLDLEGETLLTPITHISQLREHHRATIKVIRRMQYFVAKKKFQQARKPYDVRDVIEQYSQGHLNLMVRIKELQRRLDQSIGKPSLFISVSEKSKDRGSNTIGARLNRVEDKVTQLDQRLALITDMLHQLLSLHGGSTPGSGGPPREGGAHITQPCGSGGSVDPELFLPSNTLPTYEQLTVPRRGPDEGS
# Procedure, shortened: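 material = CHO cells stably expressing the KCNQ1 potassium channel | repeats = duplicate wells per compound | measure = percent activation between buffer and R-L3 responses | signal = FluxOR thallium-flux fluorescence, kinetic read | schedule = FluxOR dye loading 90 min, compound exposure 20 min, room temperature | control set = buffer and R-L3 controls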
# [3] = target: Potassium voltage-gated channel subfamily KQT member 2 (Rattus norvegicus) (UniProt O88943); test: KCNQ2 thallium flux enhancement – KCNQ2-CHO-K1 cells, selectivity assay for KCNQ1 potentiator project (AID 493009); details: FluxOR thallium flux fluorescence, at 10 µM; active compounds read high, scaled: buffer 0, activator control 100;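 further: assay conditions were tuned for KCNQ1 rather than KCNQ2 modulators; signal is max minus min fluorescence divided by baseline after thallium stimulus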
# Potassium voltage-gated channel subfamily KQT member 2 (Rattus norvegicus), sequence (O88943 whole entry, looked up): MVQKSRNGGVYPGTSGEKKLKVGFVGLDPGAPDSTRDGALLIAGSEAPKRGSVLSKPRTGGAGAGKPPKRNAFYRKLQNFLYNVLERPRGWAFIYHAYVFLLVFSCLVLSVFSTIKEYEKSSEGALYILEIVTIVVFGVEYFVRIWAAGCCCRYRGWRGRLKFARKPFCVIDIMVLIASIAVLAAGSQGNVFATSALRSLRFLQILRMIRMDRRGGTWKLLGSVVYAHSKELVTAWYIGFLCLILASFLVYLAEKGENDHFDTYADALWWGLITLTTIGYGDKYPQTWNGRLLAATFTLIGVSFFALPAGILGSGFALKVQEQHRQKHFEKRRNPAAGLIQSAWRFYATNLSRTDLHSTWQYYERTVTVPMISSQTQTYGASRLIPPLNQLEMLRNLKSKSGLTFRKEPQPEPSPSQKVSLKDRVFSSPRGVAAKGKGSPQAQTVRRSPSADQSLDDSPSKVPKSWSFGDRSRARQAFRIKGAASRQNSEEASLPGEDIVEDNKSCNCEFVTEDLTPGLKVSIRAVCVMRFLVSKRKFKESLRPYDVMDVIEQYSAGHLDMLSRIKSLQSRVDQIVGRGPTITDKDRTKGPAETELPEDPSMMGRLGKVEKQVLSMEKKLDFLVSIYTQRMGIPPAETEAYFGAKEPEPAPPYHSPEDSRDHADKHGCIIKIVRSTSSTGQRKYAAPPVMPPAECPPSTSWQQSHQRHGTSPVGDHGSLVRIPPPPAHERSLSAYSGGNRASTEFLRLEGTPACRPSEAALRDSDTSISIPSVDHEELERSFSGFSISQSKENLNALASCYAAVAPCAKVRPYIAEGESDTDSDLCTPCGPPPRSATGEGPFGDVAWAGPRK
# [4] = target: Potassium voltage-gated channel subfamily KQT member 1 (Homo sapiens) (UniProt P51787); test: KCNQ1 activators by electrophysiology – IonWorks patch clamp, KCNQ1-CHO cells, orthogonal assay for KCNQ1 potentiator project, confirmation (AID 493184;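 active means current rise at least 3 SD above the untreated control mean in each of two repeat wells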); details: automated patch clamp current, at 10 µM; active compounds read high
# Procedure, shortened: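 Assay system – CHO cells carrying KCNQ1 · Medium – pH 7.4 external bath · Probe or stimulus – depolarizing pulse to +40 mV from -90 mV · Compound dosing – one dose, 10 µM final · Measured by – automated perforated-patch electrophysiology · Measure – % potentiation of steady-state current relative to pre-compound · Repeats – two replicates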
# [5] = target: Potassium voltage-gated channel subfamily E member 1 (Homo sapiens) + Potassium voltage-gated channel subfamily KQT member 1 (Homo sapiens) (UniProt P15382+P51787); test: KCNQ1-E1 channel activation – thallium flux, CHO-K1 KCNQ1/E1 cells, selectivity assay for KCNQ1 potentiator project, confirmation (AID 493186;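 active means mean duplicate activation above the buffer control mean plus 5 SD of those controls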); details: FluxOR thallium flux, at 10 µM; active compounds read high
# Potassium voltage-gated channel subfamily E member 1 (Homo sapiens) + Potassium voltage-gated channel subfamily KQT member 1 (Homo sapiens), sequence (P51787 whole entry, looked up): as the sequence (P51787 whole entry, looked up) above
# Procedure, shortened: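 Assay system: CHO-K1 cells with KCNQ1/E1 | Dosing: Single compound concentration per well | Incubation: Dye 90 min, compound 20 min, room temperature | Measured by: FluxOR Tl+ flux fluorescence, kinetic read | Controls: Buffer low control, R-L3 high control | Replicates: Duplicate wells per compound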
Compound,outcome [1],potentiation [2],outcome [3],outcome [4],outcome [5],outcome [2],potentiation [3]
COc1ccc(-c2csc(NC(=S)NC(=O)c3ccco3)n2)cc1Br,inactive,25% (active),inactive,inactive,inactive,–,–
O=C(NC(=S)Nc1ccc2c(c1)OCCO2)c1cccc2ccccc12,inactive,–,inactive,inactive,inactive,inactive,–
COc1ccc(OCC(=O)NC(=S)NNC(=O)COc2ccc(Br)cc2Cl)cc1,inactive,18.5% (active),inactive,inactive,inactive,–,–
C=CCSc1nc2c(c(=O)[nH]1)C(C(C)C)C(C#N)=C(N)O2 (stereo not given),inactive,–,inactive,inactive,inactive,inactive,–
COc1ccc(Cn2c(=O)c3[nH]cnc3n(-c3ccccc3C)c2=O)cc1,inactive,–,inactive,inactive,inactive,inactive,–
N#Cc1ccc(Cl)cc1NC(=O)COC(=O)[C@H](CCC(N)=O)NC(=O)c1ccc(F)cc1,inactive,–,inactive,inactive,inactive,inactive,–
Cc1cc(C)nc(N/N=C/c2cccc3ccccc23)n1,inactive,–,inactive,inactive,inactive,inactive,–
CNC(=O)CSc1nc2c(c(=O)n(C)c(=O)n2C)n1Cc1ccc(C)cc1,inactive,–,inactive,inactive,inactive,inactive,–
CCCCOc1cccc(C(=O)NC(=S)Nc2cccnc2)c1,inactive,–,–,inactive,inactive,inactive,143% (active)
CN(C)CCNc1nc2sc3c(c2c(=O)n1CCc1ccccc1)CCCCC3,inactive,19% (active),inactive,inactive,inactive,–,–
CCN(c1ccccc1)S(=O)(=O)c1ccc(NC(=S)NC(=O)c2ccc(Br)o2)cc1,inactive,76% (active),–,inactive,inactive,–,168% (active)
Oc1c(Br)cc(Br)cc1CNc1cccc2cccnc12,inactive,28.5% (active),inactive,inactive,inactive,–,–
Cc1ccc(N(C(=O)Cn2nnc(-c3ccccc3F)n2)C(C(=O)NC2CCCC2)c2ccncc2)cc1 (stereo not given),inactive,–,inactive,inactive,inactive,inactive,–
Cc1ccc(S(=O)(=O)Nc2cccc3ncccc23)s1,inactive,19.5% (active),–,inactive,inactive,–,168% (active)
CCc1ccc(-c2ccc3nnc(SC)n3n2)cc1,inactive,–,inactive,inactive,inactive,inactive,–
CCc1ccc2oc(C(=O)NC3CCS(=O)(=O)C3)cc(=O)c2c1 (stereo not given),inactive,–,inactive,inactive,inactive,inactive,–
Cc1cc(C)cc(-n2c(C)cc(/C=C3\C(=N)N4N=C(CC(C)C)SC4=NC3=O)c2C)c1,inactive,21.5% (active),inactive,inactive,inactive,–,–
CCCc1cc(=O)[nH]c(SCC(=O)Nc2ccc(Br)cc2Br)n1,inactive,–,inactive,inactive,inactive,inactive,–
O=C(Nc1ccc(N2CCCC(O)C2)cc1)c1snc2c(=O)[nH]cnc12 (stereo not given),inactive,–,inactive,inactive,inactive,inactive,–
C/C(=N\NC(=S)NCCc1ccccc1)c1cccs1,inactive,–,inactive,inactive,inactive,inactive,–

Compound,outcome [1],potentiation [2],outcome [3],outcome [4],outcome [5],outcome [2],potentiation [3]
Cc1ccc(NC(=O)Nc2ccc3c(c2)CCC3)cc1,inactive,–,inactive,inactive,inactive,inactive,–
OCCN1CCN(c2nc(-c3ccccc3)nc3c2oc2ccccc23)CC1,inactive,–,inactive,inactive,inactive,inactive,–
CCN(CC)CCNc1ncnc2c1sc1nc(N3CCCC3)c3c(c12)CC(C)(C)OC3,inactive,–,inactive,inactive,inactive,inactive,–
Cn1cnc([N+](=O)[O-])c1S(=O)(=O)c1cccc(Cl)c1,inactive,–,inactive,inactive,inactive,inactive,–
CCN(CC)S(=O)(=O)c1cccc(C(=O)N/N=C/c2cccc(O)c2O)c1,inactive,–,inactive,inactive,inactive,inactive,–
S=c1nc[nH]c2c1sc1nc(N3CCOCC3)c3c(c12)CCCC3,inactive,105% (active),inactive,inactive,inactive,–,–
COC(=O)N/N=C/c1cc(C)n(-c2ccc(F)cc2)c1C,inactive,–,inactive,inactive,inactive,inactive,–
Cc1ccc2nc(C3CCN(S(=O)(=O)c4ccc5ccccc5c4)CC3)[nH]c2c1,inactive,–,inactive,inactive,inactive,inactive,–
COc1ccc(C(=O)NC(=S)N(C)C2CCCCC2)cc1Br,inactive,–,inactive,inactive,inactive,inactive,–
CCOC(=O)c1c(C)nc2sc3c(=O)n(-c4ccc(OC)cc4)cnc3c2c1-c1ccc(OC)cc1,inactive,–,inactive,inactive,inactive,inactive,–
COc1cc2c(cc1OC)CN(CCC(=O)c1ccc(Br)cc1)CC2,inactive,–,inactive,inactive,inactive,inactive,–
CCCOc1ccc(C(=O)NNC(=S)NC(=O)c2cc(-c3ccc(Cl)cc3)nc3ccccc23)cc1,inactive,–,inactive,inactive,inactive,inactive,–
CCOC(=O)Cn1c(C(=O)OCC)cc2sccc21,inactive,35.5% (active),inactive,inactive,inactive,–,–
Cc1cccc(/N=C/c2sc3ccccc3c2O)n1,inactive,–,inactive,inactive,inactive,inactive,–
Cc1cccc(Cn2c(O)c(N=NC(=S)Nc3ccccc3F)c3ccccc32)c1,inactive,22.5% (active),–,inactive,inactive,–,148% (active)
COc1ccc(C2(C)CC(C)(C)Nc3ccccc32)cc1 (stereo not given),inactive,68.5% (active),inactive,inactive,inactive,–,–
COc1cc(/C=C2\C(=O)N(CCC#N)N=C2C)c(Br)cc1OC(C)C,inactive,–,inactive,inactive,inactive,inactive,–
O=C(NCc1ccccc1)C(=O)Nc1nc(C23CC4CC(CC(C4)C2)C3)cs1,inactive,–,inactive,inactive,inactive,inactive,–
COC(=O)C1=C(C)Nc2nc(-c3ccccc3)nn2C1c1ccc(C)o1 (stereo not given),inactive,30% (active),inactive,inactive,inactive,–,–
COc1ccc(-c2nonc2NC(=O)c2oc3ccccc3c2C)cc1OC,inactive,–,inactive,inactive,inactive,inactive,–

Compound,outcome [1],potentiation [2],outcome [3],outcome [4],outcome [5],outcome [2],potentiation [3]
O=C(N/N=C/c1ccc([N+](=O)[O-])o1)c1sc2ccccc2c1Cl,inactive,–,inactive,inactive,inactive,inactive,–
CCCOc1ccc(C(=O)NNC(=S)NC(=O)CC)cc1,inactive,–,inactive,inactive,inactive,inactive,–
C=CS(=O)(=O)c1sc(Cl)c(N2CCOCC2)c1[N+](=O)[O-],inactive,19% (active),inactive,inactive,inactive,–,–
C=CCn1c(O)c(N=NC(=S)Nc2ccc(OC)cc2)c2ccccc21,inactive,33.5% (active),inactive,inactive,inactive,–,–
O=C(CSc1nnc(-c2ccccn2)n1-c1ccc(Cl)cc1)Nc1ccc2c(c1)OCO2,inactive,–,inactive,inactive,inactive,inactive,–
O=C(Nc1nc(-c2cc(F)ccc2F)cs1)c1ccccn1,inactive,–,inactive,inactive,inactive,inactive,–
CCOc1ccc(NC(=O)c2ccc(N)cc2)cc1,inactive,–,inactive,inactive,inactive,inactive,–
O=C(NC(=S)Nc1cc(C(F)(F)F)ccc1Cl)c1ccccc1,inactive,–,inactive,inactive,inactive,inactive,–
CCOC(=O)c1c(N)sc(C(C)=O)c1C,inactive,–,inactive,inactive,inactive,inactive,–
COc1ccc(C(=O)N=C2CCC(C#N)=C3c4cc(OC)c(OC)cc4CCN23)cc1,inactive,34.5% (active),inactive,inactive,inactive,–,–
Fc1ccc(-n2cc(-c3ccccc3)c3c(=S)nc[nH]c32)cc1,inactive,108% (active),inactive,inactive,inactive,–,–
Cc1cc(C)c2c(n1)nn1c(NCCCN(C)C)cc(C)nc21,inactive,–,inactive,inactive,inactive,inactive,–
CC1(c2ccc(OC(F)F)cc2)NC(=O)N(CC(=O)Nc2ccc3c(c2)OCO3)C1=O (stereo not given),inactive,–,inactive,inactive,inactive,inactive,–
O=C(NC(=S)Nc1cccc([N+](=O)[O-])c1)c1ccco1,inactive,–,inactive,inactive,inactive,inactive,–
N=c1sccn1CC(=O)Nc1ccc(S(=O)(=O)N2CCOCC2)cc1,inactive,–,inactive,inactive,inactive,inactive,–
CC(=O)C[C@H]1c2cc(C(F)(F)F)ccc2S(=O)(=O)N1C1CCCCC1,inactive,74% (active),inactive,inactive,inactive,–,–
CCn1c(CCNC(=O)c2ccc(Cl)cc2Cl)n[nH]c1=S,inactive,–,inactive,inactive,inactive,inactive,–
CC(=C/c1ccccc1)/C=N/n1c(-c2ccco2)n[nH]c1=S,inactive,–,inactive,inactive,inactive,inactive,–
COc1cc(C(=O)Nc2ccc3c(c2)nc(C)n3C)cc(OC)c1OC,inactive,–,inactive,inactive,inactive,inactive,–
